Test results: PMC9623233 (Clinical Cancer Research, 2022)

Assays:
[1] = CT900 plasma pharmacokinetics, noncompartmental analysis; type: in vivo, human; conditions: Cycle 1 Day 1; for AUC(0-t) / Cmax / clearance / Tmax / Vd: human, plasma, iv
How it was run: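 Test compound was given intravenously, weekly (1–6 mg/m2) or every 2 weeks (2–12 mg/m2). Plasma concentration–time data were analysed noncompartmentally for AUClast, AUC∞, AUC0–24, Cmax, Tmax, t1/2, λz, clearance and Vss. Summaries are geometric mean with CV%, arithmetic mean and median.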

[2] = system: high-grade serous ovarian cancer; experiment: Antitumor activity: RECIST v1.1 response and time on treatment; type: in vivo, human

Compound: C#CCN(c1ccc(C(=O)N[C@@H](CCC(=O)N[C@H](CCC(=O)O)C(=O)O)C(=O)O)cc1)[C@H]1CCc2cc3nc(CO)[nH]c(=O)c3cc21 [CT900, N-[4-[2-propyn-1-yl[(6S)-4,6,7,8-tetrahydro-2-(hydroxymethyl)-4-oxo-3H-cyclopenta [g]quinazolin-6-yl]amino]benzoyl]-l-gamma-glutamyl-D-glutamic acid]
- HL Lambda_z ([1]; 1 mg/m^2 i.v., Geometric Mean, N 3): 6.1 h
- HL Lambda_z ([1]; 1 mg/m^2 i.v., Mean, N 3): 6.7 h
- HL Lambda_z ([1]; 1 mg/m^2 i.v., Median, N 3): 7.5 h
- HL Lambda_z ([1]; 1 mg/m^2 i.v., Range, N 3): 3.2 to 9.4 h
- HL Lambda_z ([1]; 2 mg/m^2 i.v., Geometric Mean, N 4): 11.8 h
- HL Lambda_z ([1]; 2 mg/m^2 i.v., Mean, N 4): 12.6 h
- HL Lambda_z ([1]; 2 mg/m^2 i.v., Median, N 4): 11.3 h
- HL Lambda_z ([1]; 2 mg/m^2 i.v., Range, N 4): 7.5 to 20.0 h
- HL Lambda_z ([1]; 6 mg/m^2 i.v., Mean, N 1): 19.9 h
- HL Lambda_z ([1]; 12 mg/m^2 i.v., Geometric Mean, N 5): 28.1 h
- HL Lambda_z ([1]; 12 mg/m^2 i.v., Mean, N 5): 28.7 h
- HL Lambda_z ([1]; 12 mg/m^2 i.v., Median, N 5): 26.5 h
- HL Lambda_z ([1]; 12 mg/m^2 i.v., Range, N 5): 23.0 to 41.0 h
- AUC(0-t) ([1]; 1 mg/m2, AUC0-24, 1 mg/m^2 i.v., Mean, N 3): 1650 ng·h/mL
- AUC(0-t) ([1]; 1 mg/m2, AUC0-24, 1 mg/m^2 i.v., Median, N 3): 1620 ng·h/mL
- AUC(0-t) ([1]; 1 mg/m2, AUC0-24, 1 mg/m^2 i.v., Range, N 3): 1020 to 2330 ng·h/mL
- AUC(0-t) ([1]; 1 mg/m2, AUClast, 1 mg/m^2 i.v., Mean, N 3): 1650 ng·h/mL
- AUC(0-t) ([1]; 1 mg/m2, AUClast, 1 mg/m^2 i.v., Median, N 3): 1620 ng·h/mL
- AUC(0-t) ([1]; 1 mg/m2, AUClast, 1 mg/m^2 i.v., Range, N 3): 1020 to 2330 ng·h/mL
- Cmax ([1]; 1 mg/m2, C max, 1 mg/m^2 i.v., Mean, N 3): 402 ng/mL
- Cmax ([1]; 1 mg/m2, C max, 1 mg/m^2 i.v., Median, N 3): 401 ng/mL
- Cmax ([1]; 1 mg/m2, C max, 1 mg/m^2 i.v., Range, N 3): 374 to 432 ng/mL
- clearance ([1]; 1 mg/m2, Cl, 1 mg/m^2 i.v., Mean, N 3): 20.3 mL/min
- clearance ([1]; 1 mg/m2, Cl, 1 mg/m^2 i.v., Median, N 3): 20.8 mL/min
- clearance ([1]; 1 mg/m2, Cl, 1 mg/m^2 i.v., Range, N 3): 10.4 to 29.7 mL/min
- Tmax ([1]; 1 mg/m2, T max, 1 mg/m^2 i.v., Mean, N 3): 1 h
- Tmax ([1]; 1 mg/m2, T max, 1 mg/m^2 i.v., Median, N 3): 1 h
- Tmax ([1]; 1 mg/m2, T max, 1 mg/m^2 i.v., Range, N 3): 1 h
- Vd ([1]; 1 mg/m2, Vss, 1 mg/m^2 i.v., Mean, N 3): 7.59 L
- Vd ([1]; 1 mg/m2, Vss, 1 mg/m^2 i.v., Median, N 3): 6.75 L
- Vd ([1]; 1 mg/m2, Vss, 1 mg/m^2 i.v., Range, N 3): 6.71 to 9.32 L
- AUC(0-t) ([1]; 2 mg/m2, AUC0-24, 2 mg/m^2 i.v., Mean, N 4): 4890 ng·h/mL
- AUC(0-t) ([1]; 2 mg/m2, AUC0-24, 2 mg/m^2 i.v., Median, N 4): 4730 ng·h/mL
- AUC(0-t) ([1]; 2 mg/m2, AUC0-24, 2 mg/m^2 i.v., Range, N 4): 2520 to 7590 ng·h/mL
- AUC(0-t) ([1]; 2 mg/m2, AUClast, 2 mg/m^2 i.v., Mean, N 4): 6860 ng·h/mL
- AUC(0-t) ([1]; 2 mg/m2, AUClast, 2 mg/m^2 i.v., Median, N 4): 6050 ng·h/mL
- AUC(0-t) ([1]; 2 mg/m2, AUClast, 2 mg/m^2 i.v., Range, N 4): 2520 to 12800 ng·h/mL
- Cmax ([1]; 2 mg/m2, C max, 2 mg/m^2 i.v., Mean, N 4): 746 ng/mL
- Cmax ([1]; 2 mg/m2, C max, 2 mg/m^2 i.v., Median, N 4): 759 ng/mL
- Cmax ([1]; 2 mg/m2, C max, 2 mg/m^2 i.v., Range, N 4): 613 to 855 ng/mL
- clearance ([1]; 2 mg/m2, Cl, 2 mg/m^2 i.v., Mean, N 4): 11.2 mL/min
- clearance ([1]; 2 mg/m2, Cl, 2 mg/m^2 i.v., Median, N 4): 8.72 mL/min
- clearance ([1]; 2 mg/m2, Cl, 2 mg/m^2 i.v., Range, N 4): 4.07 to 23.4 mL/min
- Tmax ([1]; 2 mg/m2, T max, 2 mg/m^2 i.v., Mean, N 4): 0.9 h
- Tmax ([1]; 2 mg/m2, T max, 2 mg/m^2 i.v., Median, N 4): 1 h
- Tmax ([1]; 2 mg/m2, T max, 2 mg/m^2 i.v., Range, N 4): 0.5 to 1.1 h
- Vd ([1]; 2 mg/m2, Vss, 2 mg/m^2 i.v., Mean, N 4): 8.52 L
- Vd ([1]; 2 mg/m2, Vss, 2 mg/m^2 i.v., Median, N 4): 7.41 L
- Vd ([1]; 2 mg/m2, Vss, 2 mg/m^2 i.v., Range, N 4): 6.53 to 12.7 L
- AUC(0-t) ([1]; 6 mg/m2, AUC0-24, 6 mg/m^2 i.v., Mean, N 1): 15100 ng·h/mL
- AUC(0-t) ([1]; 6 mg/m2, AUClast, 6 mg/m^2 i.v., Mean, N 1): 25600 ng·h/mL
- Cmax ([1]; 6 mg/m2, C max, 6 mg/m^2 i.v., Mean, N 1): 2030 ng/mL
- clearance ([1]; 6 mg/m2, Cl, 6 mg/m^2 i.v., Mean, N 1): 7.67 mL/min
- Tmax ([1]; 6 mg/m2, T max, 6 mg/m^2 i.v., Mean, N 1): 1 h
- Vd ([1]; 6 mg/m2, Vss, 6 mg/m^2 i.v., Mean, N 1): 12 L
- AUC(0-t) ([1]; 12 mg/m2, AUC0-24, 12 mg/m^2 i.v., Geometric Mean, N 5): 46900 ng·h/mL
- AUC(0-t) ([1]; 12 mg/m2, AUC0-24, 12 mg/m^2 i.v., Mean, N 5): 47200 ng·h/mL
- AUC(0-t) ([1]; 12 mg/m2, AUC0-24, 12 mg/m^2 i.v., Median, N 5): 45400 ng·h/mL
- AUC(0-t) ([1]; 12 mg/m2, AUC0-24, 12 mg/m^2 i.v., Range, N 5): 42300 to 58600 ng·h/mL
- AUC(0-t) ([1]; 12 mg/m2, AUClast, 12 mg/m^2 i.v., Geometric Mean, N 5): 85900 ng·h/mL
- AUC(0-t) ([1]; 12 mg/m2, AUClast, 12 mg/m^2 i.v., Mean, N 5): 87600 ng·h/mL
- AUC(0-t) ([1]; 12 mg/m2, AUClast, 12 mg/m^2 i.v., Median, N 5): 83500 ng·h/mL
- AUC(0-t) ([1]; 12 mg/m2, AUClast, 12 mg/m^2 i.v., Range, N 5): 68700 to 123000 ng·h/mL
- Cmax ([1]; 12 mg/m2, C max, 12 mg/m^2 i.v., Geometric Mean, N 5): 5100 ng/mL
- Cmax ([1]; 12 mg/m2, C max, 12 mg/m^2 i.v., Mean, N 5): 5130 ng/mL
- Cmax ([1]; 12 mg/m2, C max, 12 mg/m^2 i.v., Median, N 5): 4830 ng/mL
- Cmax ([1]; 12 mg/m2, C max, 12 mg/m^2 i.v., Range, N 5): 4460 to 6010 ng/mL
- clearance ([1]; 12 mg/m2, Cl, 12 mg/m^2 i.v., Geometric Mean, N 5): 3.45 mL/min
- clearance ([1]; 12 mg/m2, Cl, 12 mg/m^2 i.v., Mean, N 5): 3.6 mL/min
- clearance ([1]; 12 mg/m2, Cl, 12 mg/m^2 i.v., Median, N 5): 3.68 mL/min
- clearance ([1]; 12 mg/m2, Cl, 12 mg/m^2 i.v., Range, N 5): 2.1 to 5.05 mL/min
- Tmax ([1]; 12 mg/m2, T max, 12 mg/m^2 i.v., Geometric Mean, N 5): 1 h
- Tmax ([1]; 12 mg/m2, T max, 12 mg/m^2 i.v., Mean, N 5): 1 h
- Tmax ([1]; 12 mg/m2, T max, 12 mg/m^2 i.v., Median, N 5): 1 h
- Tmax ([1]; 12 mg/m2, T max, 12 mg/m^2 i.v., Range, N 5): 1 h
- Vd ([1]; 12 mg/m2, Vss, 12 mg/m^2 i.v., Geometric Mean, N 5): 7.59 L
- Vd ([1]; 12 mg/m2, Vss, 12 mg/m^2 i.v., Mean, N 5): 7.62 L
- Vd ([1]; 12 mg/m2, Vss, 12 mg/m^2 i.v., Median, N 5): 7.33 L
- Vd ([1]; 12 mg/m2, Vss, 12 mg/m^2 i.v., Range, N 5): 6.99 to 9.06 L
- RECIST v1.1 response rate ([2]; 6 mg/m^2/q2Wk, medium and high α-FR, 0/9): 0%
- Patients who received treatment for ≥16 weeks ([2]; 12 mg/m^2/q2Wk, medium and high α-FR, 5/25): 20%
- RECIST v1.1 response rate ([2]; 12 mg/m^2/q3Wk, medium and high α-FR, 1/5): 20%
- Partial responses ([2]; dose escalation cohort, high-grade serous ovarian cancer, 4 of 11): 36.4%
- Overall response rate (ORR) ([2]; expansion cohorts, regardless of α-FR status, 14/64): 21.9%
